# Reference: ChEMBL document CHEMBL2163267, “Novel N-linked aminopiperidine inhibitors of bacterial topoisomerase type II with reduced pK(a): antibacterial agents with an improved safety profile” (J Med Chem, 2012)
# Experiments:
# [1] = Oral bioavailability in Beagle dog at 10 mg/kg; format: ADME, organism-based, Canis lupus familiaris; details: in vivo
# Method in brief: (§1)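 Bioavailability from a 10 mg/kg oral dose, by gavage in rats (groups of three) or orally in male beagle dogs (n = 3). Plasma sampled serially over time (dogs 0 to 24 h). Levels measured by LC-MS/MS and referenced to iv dosing. Parameters from non-compartmental analysis.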
# [2] = Oral bioavailability in Wistar Han rat at 10 mg/kg; format: ADME, organism-based; details: in vivo; method in brief: as §1
# [3] = AUC in Beagle dog at 3 mg/kg, iv administered as bolus dose; format: ADME, organism-based, Canis lupus familiaris; set-up: dose 3 mg/kg, route intravenous; details: plasma
# [4] = AUC in Wistar Han rat at 3 mg/kg, iv administered as bolus dose; format: ADME, organism-based; set-up: dose 3 mg/kg, route intravenous; details: plasma
# Method in brief: (§2)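 Single iv dose (3 mg/kg bolus, or 10 mg/kg infusion, per line). Rats in groups of three, bolus via cannulated jugular vein. Male beagle dogs (n = 3), iv as 15 min infusion, sampled 0 to 24 h. Serial whole-blood samples taken at time intervals. Plasma levels measured by LC-MS/MS. Parameters estimated by non-compartmental analysis.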
# [5] = Half life in Beagle dog at 3 mg/kg, iv administered as bolus dose and 10 mg/kg, po; format: ADME, organism-based, Canis lupus familiaris; details: in vivo
# [6] = Half life in Wistar Han rat at 3 mg/kg, iv administered as bolus dose and 10 mg/kg, po; format: ADME, organism-based; details: in vivo; method in brief: as §2
# [7] = Volume of distribution in Beagle dog at 3 mg/kg, iv administered as bolus dose and 10 mg/kg, po; format: ADME, organism-based, Canis lupus familiaris; details: in vivo
# [8] = Volume of distribution in Wistar Han rat at 3 mg/kg, iv administered as bolus dose and 10 mg/kg, po; format: ADME, organism-based; details: in vivo; method in brief: as §2
# [9] = Clearance in Beagle dog at 3 mg/kg, iv administered as bolus dose and 10 mg/kg, po; format: ADME, organism-based, Canis lupus familiaris; details: in vivo
# [10] = Clearance in Wistar Han rat at 3 mg/kg, iv administered as bolus dose and 10 mg/kg, po; format: ADME, organism-based; details: in vivo; method in brief: as §2
# [11] = Intrinsic clearance in Beagle dog hepatocytes measured per 10^6 cells; format: ADME, cell-based, Canis lupus familiaris, Hepatocyte; details: read-out: CLH
# [12] = Intrinsic clearance in Wistar Han rat hepatocytes measured per 10^6 cells; format: ADME, cell-based, Hepatocyte; details: read-out: CLH
# [13] = tested on: Cavia porcellus; test: Cardiotoxicity in iv dosed guinea pig assessed as MAPD90 prolongation at 16 uM free plasma concentration; format: toxicity, organism-based; details: in vivo
# Method in brief: (§3)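 Male guinea pigs anaesthetized with Nembutal, tracheotomized and mechanically ventilated. Compound given iv in two 17 min infusion periods with cardiac pacing. Monophasic action potential recorded continuously and MAPD90 taken. Blood drawn at each dose level for plasma concentration. Vehicle controls run in separate cohorts; n = 6.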
# [14] = biological target: T1, Voltage-gated inwardly rectifying potassium channel KCNH2 (Homo sapiens, UniProt Q12809); test: Displacement of [3H]-astemizole from human ERG expressed in HEK293 cells after 60 mins by liquid scintillation counter; format: cell-based
# T1 sequence (Q12809 whole entry): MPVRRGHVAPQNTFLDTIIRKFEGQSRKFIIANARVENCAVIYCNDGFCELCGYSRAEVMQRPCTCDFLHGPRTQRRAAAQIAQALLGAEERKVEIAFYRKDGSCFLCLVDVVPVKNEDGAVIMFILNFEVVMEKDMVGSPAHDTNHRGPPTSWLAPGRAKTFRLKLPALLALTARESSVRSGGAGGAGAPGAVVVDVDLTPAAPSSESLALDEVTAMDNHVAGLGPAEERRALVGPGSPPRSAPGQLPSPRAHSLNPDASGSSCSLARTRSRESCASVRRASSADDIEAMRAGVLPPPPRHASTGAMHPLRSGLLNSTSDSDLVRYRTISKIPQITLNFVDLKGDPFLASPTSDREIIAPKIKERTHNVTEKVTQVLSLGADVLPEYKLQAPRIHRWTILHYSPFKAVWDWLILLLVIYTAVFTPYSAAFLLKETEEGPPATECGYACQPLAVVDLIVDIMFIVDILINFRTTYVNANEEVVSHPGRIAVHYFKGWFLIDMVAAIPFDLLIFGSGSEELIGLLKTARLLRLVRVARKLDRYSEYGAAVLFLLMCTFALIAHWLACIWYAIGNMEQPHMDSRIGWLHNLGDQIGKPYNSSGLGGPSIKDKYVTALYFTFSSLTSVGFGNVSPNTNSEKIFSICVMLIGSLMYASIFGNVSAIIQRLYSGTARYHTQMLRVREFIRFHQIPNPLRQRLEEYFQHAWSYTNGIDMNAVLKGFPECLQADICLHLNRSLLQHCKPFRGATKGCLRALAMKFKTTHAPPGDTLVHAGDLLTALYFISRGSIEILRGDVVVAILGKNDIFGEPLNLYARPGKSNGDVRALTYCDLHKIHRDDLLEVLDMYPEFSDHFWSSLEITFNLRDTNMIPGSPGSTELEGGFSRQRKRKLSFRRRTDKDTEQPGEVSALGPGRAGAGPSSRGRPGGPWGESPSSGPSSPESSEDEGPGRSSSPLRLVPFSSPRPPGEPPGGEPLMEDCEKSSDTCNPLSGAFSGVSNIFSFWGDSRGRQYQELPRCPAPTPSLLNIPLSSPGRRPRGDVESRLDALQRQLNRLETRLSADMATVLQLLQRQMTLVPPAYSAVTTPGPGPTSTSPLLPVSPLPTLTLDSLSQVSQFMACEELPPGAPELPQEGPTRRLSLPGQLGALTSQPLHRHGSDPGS
# [15] = biological target: T1, Voltage-gated inwardly rectifying potassium channel KCNH2; test: Inhibition of human ERG by Ionworks assay
# [16] = Dissociation constant, pKa of the compound by pH metric assay; format: physicochemical
# Method in brief: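 pH-metric titration on an automated titrator, run in triplicate. Accuracy about 0.02 log units.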
# [17] = Octanol-phosphate buffer partition coefficient, log D of the compound at pH 7.4 by shake flask method; format: physicochemical
# Method in brief: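 Shake-flask partition between n-octanol and 10 mM phosphate buffer at pH 7.4. Shaken 1 h at 1200 rpm to reach equilibrium. Phases analysed by LC/UV, with MS for mass confirmation.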
# [18] = Inhibition of Escherichia coli DNA topoisomerase 4 subunit ParC/DNA topoisomerase 4 subunit ParE ATPase activity after 24 hrs by malachite green staining-based colorimetric assay
# [19] = Fraction unbound in human plasma at 10 uM by equilibrium dialysis method; format: ADME, cell-free
# Method in brief: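 Equilibrium dialysis. Compound at 10 μM in the plasma (donor) chamber against phosphate buffer, rotated at 37 °C for 16 h. Drug in the plasma and buffer samples quantified by LC-MS/MS after methanol protein precipitation with internal standard. Standard curve 10 nM to 10 μM.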
# [20] = tested on: Escherichia coli; test: Antibacterial activity against Escherichia coli W3110 after 18 to 24 hrs by CLSI broth microdilution method; format: functional
# [21] = tested on: Pseudomonas aeruginosa; test: Antibacterial activity against Pseudomonas aeruginosa PAO1 after 18 to 24 hrs by CLSI broth microdilution method; format: functional
# [22] = tested on: Streptococcus pneumoniae; test: Antibacterial activity against penicillin-susceptible Streptococcus pneumoniae D39 after 18 to 24 hrs by CLSI broth microdilution method; format: functional
# [23] = tested on: Staphylococcus aureus; test: Antibacterial activity against methicillin-susceptible Staphylococcus aureus after 18 to 24 hrs by CLSI broth microdilution method; format: functional
# [24] = tested on: Mus musculus; test: AUC (infinity) in CD1 mouse infected with methicillin-resistant Staphylococcus aureus ARC 1692 at 60 mg/kg/day, ip; format: ADME, organism-based, Plasma; set-up: dose 60 mg/kg/day, time infinity, route intraperitoneal; details: in vivo
# [25] = tested on: Mus musculus; test: AUC (infinity) in CD1 mouse infected with methicillin-resistant Staphylococcus aureus ARC 1692 at 40 mg/kg/day, ip; format: ADME, organism-based, Plasma; set-up: dose 40 mg/kg/day, time infinity, route intraperitoneal; details: in vivo
# [26] = tested on: Mus musculus; test: AUC (infinity) in CD1 mouse infected with methicillin-resistant Staphylococcus aureus ARC 1692 at 20 mg/kg/day, ip; format: ADME, organism-based, Plasma; set-up: dose 20 mg/kg/day, time infinity, route intraperitoneal; details: in vivo
# [27] = tested on: Staphylococcus aureus; test: Antibacterial activity against methicillin-resistant Staphylococcus aureus ARC 1692 in ABT-treated CD1 mouse neutropenic thigh infection model assessed as reduction in log10 CFU per gram of thigh at 60 mg/kg/day, ip qd starting 2 hrs post-infection measured after 24 hrs; format: functional; details: route intraperitoneal
# [28] = tested on: Staphylococcus aureus; test: Antibacterial activity against methicillin-resistant Staphylococcus aureus ARC 1692 in ABT-treated CD1 mouse neutropenic thigh infection model assessed as reduction in log10 CFU per gram of thigh at 40 mg/kg/day, ip qd starting 2 hrs post-infection measured after 24 hrs; format: functional; details: route intraperitoneal
# [29] = tested on: Staphylococcus aureus; test: Antibacterial activity against methicillin-resistant Staphylococcus aureus ARC 1692 in ABT-treated CD1 mouse neutropenic thigh infection model assessed as reduction in log10 CFU per gram of thigh at 20 mg/kg/day, ip qd starting 2 hrs post-infection measured after 24 hrs; format: functional; details: route intraperitoneal
# [30] = AUC in Beagle dog at 10 mg/kg, iv administered as infusion; format: ADME, organism-based, Canis lupus familiaris; set-up: dose 10 mg/kg, route intravenous; details: plasma; method in brief: as §2
# [31] = AUC in Wistar Han rat at 10 mg/kg, iv administered as infusion; format: ADME, organism-based; set-up: dose 10 mg/kg, route intravenous; details: plasma; method in brief: as §2
# [32] = Half life in Beagle dog at 10 mg/kg, iv administered as infusion and po; format: ADME, organism-based, Canis lupus familiaris; set-up: dose 10 mg/kg, route oral; details: in vivo
# [33] = Half life in Wistar Han rat at 10 mg/kg, iv administered as infusion and po; format: ADME, organism-based; set-up: dose 10 mg/kg, route oral; details: in vivo
# [34] = tested on: Canis familiaris; test: Volume of distribution in Beagle dog at 10 mg/kg, iv administered as infusion and po; format: ADME, organism-based, Canis lupus familiaris; set-up: dose 10 mg/kg, route oral; details: in vivo; method in brief: as §2
# [35] = tested on: Rattus norvegicus; test: Volume of distribution in Wistar Han rat at 10 mg/kg, iv administered as infusion and po; format: ADME, organism-based; set-up: dose 10 mg/kg, route oral; details: in vivo; method in brief: as §2
# [36] = Intrinsic clearance in human hepatocytes measured per 10^6 cells; format: ADME, cell-based, Hepatocyte; details: read-out: CLH
# [37] = tested on: Staphylococcus aureus; test: Antibacterial activity against linezolid-resistant Staphylococcus aureus ARC 3583 after 18 to 24 hrs by CLSI broth microdilution method; format: functional
# Method in brief: (§4)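 CLSI broth microdilution in Mueller Hinton Broth 2. Inocula prepared from blood agar plates grown at 35 °C for 18–24 h. Compound in DMSO, 2% DMSO final, 11 doubling dilutions from 64 to 0.06 μg/mL. Plates read at 620 nm.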
# [38] = tested on: Staphylococcus aureus; test: Antibacterial activity against vancomycin-resistant Staphylococcus aureus ARC 3186 after 18 to 24 hrs by CLSI broth microdilution method; format: functional; method in brief: as §4
# [39] = tested on: Staphylococcus aureus; test: Antibacterial activity against hospital acquired methicillin-resistant Staphylococcus aureus ARC 1692 after 18 to 24 hrs by CLSI broth microdilution method; format: functional; method in brief: as §4
# [40] = tested on: Staphylococcus aureus; test: Antibacterial activity against community acquired methicillin-resistant Staphylococcus aureus ARC 3189 after 18 to 24 hrs by CLSI broth microdilution method; format: functional; method in brief: as §4
# [41] = tested on: Cavia porcellus; test: Cardiotoxicity in iv dosed guinea pig assessed as change in MAPD90 at 67 uM total plasma concentration; format: toxicity, organism-based; details: in vivo; method in brief: as §3
Structure (SMILES),bioavailability [1],bioavailability [2],AUC [3],AUC [4],Vd [7],Vd [8],clearance [9],clearance [10],hepatocyte CLint [11],hepatocyte CLint [12],IC50 [14],IC50 [15],pKa [16],logD [17],IC50 [18],fraction unbound at 10 µM [19],MIC [20],MIC [21],MIC [22],MIC [23],further results
N#Cc1ccc2ccc(=O)n(CCN3CCC(NCc4cc5c(cn4)OCCO5)CC3)c2c1,72%,31%,2600 ng·h/mL,370 ng·h/mL,8 L/kg,21 L/kg,18 mL/min/kg,127 mL/min/kg,1.8 µL/min/1e6 cells,42 µL/min/1e6 cells,39 µM,44 µM,8.27,0.68,0.0032 µM,0.28,0.5 µg/mL,> 8 µg/mL,0.08 µg/mL,0.03 µg/mL,half-life [5]: 8.4 h; half-life [6]: 3 h; Activity [13]: > 10%
COc1ccc2ncc(=O)n(CCN3CCC(NCc4ccc5c(n4)NC(=O)CO5)CC3)c2c1,–,–,6800 ng·h/mL,190 ng·h/mL,2 L/kg,23 L/kg,8.5 mL/min/kg,252 mL/min/kg,< 1 µL/min/1e6 cells,26 µL/min/1e6 cells,–,–,8.42,0.6,0.0022 µM,0.26,0.13 µg/mL,1 µg/mL,0.08 µg/mL,0.03 µg/mL,–
N#Cc1ccc2ccc(=O)n(CCN3CC[C@H](NCc4cc5c(cn4)OCCO5)[C@H](F)C3)c2c1,60%,18%,–,–,–,–,–,–,4.5 µL/min/1e6 cells,13 µL/min/1e6 cells,> 200 µM,233 µM,7.03,0.96,0.048 µM,0.25,4 µg/mL,> 8 µg/mL,0.13 µg/mL,0.06 µg/mL,AUC [24]: 53 µg/h/mL; AUC [25]: 37 µg/h/mL; AUC [26]: 18 µg/h/mL; log10cfu [27]: 1.5; log10cfu [28]: 1; log10cfu [29]: 0.1; AUC [30]: 27000 ng·h/mL; AUC [31]: 3100 ng·h/mL; half-life [32]: 3.4 h; half-life [33]: 0.9 h; Vd [34]: 1.5 L/kg; Vd [35]: 3 L/kg; hepatocyte CLint [36]: 5.2 µL/min/1e6 cells; MIC [37]: 0.125 µg/mL; MIC [38]: 0.015 µg/mL; MIC [39]: 0.125 µg/mL; MIC [40]: 0.06 µg/mL; Activity [41]: Non-toxic
